The list is not random: actives were taken first. Their share in the collection is about 2.2%.
Tn6 DDE FP = inhibitors of Tn6 peptide binding to fibrin DD(E), primary screen, biochemical, fluorescence polarization, human fibrin, Tn6 probe | inhibition, % at 8.3 µM | hit rate 0.21% among 370,000 | Fibrin DD(E) TRITC-Tn6 fluorescence polarization displacement | Fibrinogen beta chain (Homo sapiens), P02675;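 active means inhibition above a per-campaign cutoff: mean of compounds within control limits plus 3 SD, cut at about 15% in these data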
Target sequence (P02675 whole entry, looked up): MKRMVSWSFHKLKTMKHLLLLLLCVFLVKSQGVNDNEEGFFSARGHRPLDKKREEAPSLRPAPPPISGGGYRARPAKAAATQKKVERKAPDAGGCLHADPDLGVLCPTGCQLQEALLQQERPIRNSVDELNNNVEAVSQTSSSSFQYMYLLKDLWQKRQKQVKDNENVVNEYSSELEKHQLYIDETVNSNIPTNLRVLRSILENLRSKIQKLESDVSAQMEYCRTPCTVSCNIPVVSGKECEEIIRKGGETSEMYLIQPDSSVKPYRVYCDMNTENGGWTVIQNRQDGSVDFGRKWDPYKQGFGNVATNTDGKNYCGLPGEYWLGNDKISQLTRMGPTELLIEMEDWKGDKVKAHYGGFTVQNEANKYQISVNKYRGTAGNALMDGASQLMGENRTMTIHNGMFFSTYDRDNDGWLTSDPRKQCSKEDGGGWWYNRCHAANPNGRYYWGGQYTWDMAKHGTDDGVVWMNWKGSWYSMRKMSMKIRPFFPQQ
Neddylation inh = inhibitors of cullin neddylation, primary screen, biochemical, TR-FRET, uHTS, NAE and Ubc12 | calls only at 25 µM | hit rate 0.58% among 360,000 | AID 651699, 2012; in the data active means inhibition above about 36%
SKN-1 block = suppressors of acrylamide-induced Pgst-4::GFP reporter in worms, primary screen, SKN-1 inhibitor project, whole organism, uHTS, GFP/RFP fluorescence ratio, strain VP596. C. elegans VP596 Pgst-4::GFP/RFP ratio, 24 h. inhibition, % at 21.8 µM. AID 624304, 2012. hit rate 0.49% among 360,000;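 active means interference check ratio from 0.5 to 1.5 plus GFP to RFP signal ratio inhibition reaching or exceeding a fixed threshold, cut at about 30% in these data, passing the limit was not always enough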
MT1-MMP act inh = blockers of MT1-MMP proenzyme processing, primary screen, HT1080 RFP-PRO-GFP cells, GFP/RFP fluorescence | Matrix metalloproteinase-14 (Homo sapiens), P50281 | GFP/RFP ratio fluorescence, overnight; percent of plate control window, DMSO zero | GFP/RFP ratio change, % at 20 µM | hit rate 0.061% among 360,000 | AID 651647, 2012;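 active means GFP/RFP ratio change of at least 30% with cell ATP level not reduced by more than half and red fluorescence within 50% of control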
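Assay system: HT1080 RFP-PRO-GFP cells | Dosing: 20 µM single dose, 1% DMSO | Incubation: Cells overnight before dosing, compound overnight, 37 °C, 5% CO2 | Evaluation: GFP/RFP fluorescence ratio | Control set: DMSO-only wells and HT1080 RFP-L50D-GFP cell wells as references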
Tn7 DDE FP = inhibitors of Tn7 peptide binding to fibrin DD(E), primary screen, biochemical, fluorescence polarization, human fibrin, Tn7 probe. Fibrinogen beta chain (Homo sapiens), P02675. FP displacement of FITC-Tn7 peptide from fibrin DD(E); 0% = median of compound wells per plate. inhibition, % at 8.3 µM. hit rate 0.13% among 370,000. AID 720508, 2013;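 active means inhibition above the mean of compounds falling within the control limits plus 3 SD of them, cut at about 14% in these data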
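Assay system: human fibrin DD(E) protein / Input: 2 µM fibrin DD(E) / Benchmarks: high control of 10 µM Aha-Tn7 peptide / Measured by: fluorescence polarization of the labelled Tn7 tracer / Medium: Tris buffer with calcium and detergent, pH 7.8 / Timing: 10 min compound pre-incubation, 3 h probe incubation at room temperature / Repeats: one replicate per compound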
proKLK7 act = proKLK7 zymogen activators, primary screen, biochemical, fluorescence intensity; purified proKLK7, EDANS-DABCYL substrate fluorescence; 100% is mature enzyme control, 0% vehicle; activation, % at 7 µM; Kallikrein-7 (Homo sapiens), P49862; hit rate 0.9% among 370,000;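 active means activation above the mean of all tested compounds plus 3 SD, computed per campaign excluding outliers beyond control limits, cut at about 13% in these data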
Neddyl conf = blockade of NEDD8 conjugation to cullin – biochemical, TR-FRET, single concentration, confirmation | calls only at 25 µM | TR-FRET cullin neddylation biochemical assay | hit rate 13% among 1,800 | shares compounds with Neddylation inh; in the data active means inhibition above about 40%;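 further: neddylation substrate is the cullin 1 ring ligase complex with SKP2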
Calls only; – = inactive; · = no result given; + = active, no number.

SMILES | Tn6 DDE FP | Neddylation inh | SKN-1 block | MT1-MMP act inh | Tn7 DDE FP | proKLK7 act | Neddyl conf
O=C(O)[C@@H]1CCCN1C(=O)c1ccco1 | – | – | – | – | – | – | ·
C=CCn1c(SCC(=O)N(CC)C2CCS(=O)(=O)C2)nnc1-c1ccccc1 (stereo unspecified) | – | – | – | – | – | – | ·
COC(=O)c1cc(NC(=O)c2c(-c3ccccc3)noc2C)ccc1N1CCOCC1 | – | + | – | – | – | – | –
CC(NS(=O)(=O)c1ccccc1)C(=O)NCCc1ccccn1 (stereo unspecified) | – | – | – | – | – | – | ·
S=c1[nH]nc(-c2cc(-c3ccccc3)n[nH]2)n1/N=C/c1ccc(Br)s1 | – | + | – | – | – | – | ·
Cc1cccc(NS(=O)(=O)c2ccc(C3CCCCC3)cc2)n1 | – | + | – | – | – | – | –
COc1cccc(N(C(=O)c2snc(C(N)=O)c2N)C(C(=O)NCc2ccccc2)c2ccc(O)cc2)c1 (stereo unspecified) | – | + | – | – | – | – | +
CCn1c(C)cc(C(=O)CN2C(=O)c3ccccc3S2(=O)=O)c1C | – | – | – | – | – | – | ·
CCNC(=O)CN1c2cccc3cccc(c23)S1(=O)=O | – | – | – | – | – | – | ·
Nc1ccc2c(S(=O)(=O)O)cccc2c1S(=O)(=O)O | – | + | – | – | – | – | ·
Cc1cccc(NS(=O)(=O)c2ccccc2)n1 | – | + | – | – | – | – | –
Cc1[nH]nc(C(F)(F)F)c1CCC(=O)NC1CCCCCC1 | – | – | – | – | – | – | ·
CCc1ccc2oc(-c3ccc(OC)cc3)cc(=Nc3c(C)n(C)n(-c4ccccc4)c3=O)c2c1 | – | + | – | – | – | – | ·
COCCn1cc(C(=O)N2CCCC(C)C2)c2c3ccccc3n(C)c2c1=O (stereo unspecified) | – | + | – | – | – | – | –
CC[N+](CC)(CC#Cc1ccccc1)CC(=O)c1ccc(Cl)cc1 | – | – | – | – | – | – | ·
Nc1cccc(-c2ccc(CO)o2)c1 | – | + | – | – | – | – | –
Cc1c(C)n(CC(O)CN2CCCCCC2)c2ccccc12 (stereo unspecified) | – | – | – | – | – | – | ·
CCOC(=O)c1cccc(Nc2ncnc3ccc(C)cc23)c1 | – | + | – | – | – | – | –
CC(NC(=O)COC(=O)C1=NN(c2ccccc2)C(=O)CC1)c1ccccc1 (stereo unspecified) | – | – | – | – | – | – | ·
CCCCn1c(SCc2ccccn2)nc2c1c(=O)n(C)c(=O)n2C | – | – | – | – | – | – | ·
Cc1nc(N2CCN(C(=O)COc3ccccc3C)CC2)c2c3c(sc2n1)CCCC3 | – | · | · | · | – | · | ·
CC(=O)Nc1ccc(S(=O)(=O)N(C)CC(=O)N/N=C/c2cccc(O)c2)cc1 | – | – | – | – | – | – | ·
CCN1CCN(C(=O)c2cn(CCOC)c(=O)c3c2c2ccccc2n3C)CC1 | – | + | – | – | – | – | –
CNC(=S)N/N=C/c1ccc(-c2ccc(C(=O)O)cc2)o1 | – | + | – | – | – | – | ·
COCCNC(=O)C(c1ccc(C)o1)N(C(=O)c1snc(C(N)=O)c1N)c1cccc(C)c1 (stereo unspecified) | – | + | – | – | – | – | –
SMILES | Tn6 DDE FP | Neddylation inh | SKN-1 block | MT1-MMP act inh | Tn7 DDE FP | proKLK7 act | Neddyl conf
Cc1cc(C)c2c(N)c(C(=O)c3cccc(Cl)c3)sc2n1 | – | + | – | – | – | – | –
C=CCNC(=O)/C(C#N)=C/c1c(N2CCCCCC2)nc2ccccn2c1=O | – | + | – | – | – | – | –
COc1cccc(NC(=S)NN=C2CCC(C(C)(C)C)CC2)c1 (stereo unspecified) | – | – | – | – | – | – | ·
O=C(NCCS(=O)(=O)N1CCN(c2ccccc2)CC1)c1cccs1 | – | – | – | – | – | – | ·
COc1ccc2sc(NC(=O)c3ccco3)nc2c1 | – | + | – | – | – | – | –
O=C(NCCCN1CCOCC1)c1ccc2c(c1)N(Cc1ccccc1)CCS2 | – | · | – | – | – | – | ·
C=CCc1c(C)nc(C)nc1N/N=C/c1ccc([N+](=O)[O-])cc1 | – | – | – | – | – | – | ·
CC(=O)c1ccc(NC(=O)CN2c3cccc4cccc(c34)S2(=O)=O)cc1 | – | + | – | – | – | – | –
CC(NC(=O)COC(=O)c1ccc(N2CCCC2=O)cc1)c1ccc(F)cc1 (stereo unspecified) | – | – | – | – | – | – | ·
NC(=O)CSc1nnc(COc2cccc3ccccc23)o1 | – | – | – | – | – | – | ·
CCCCC1OC23CCCCC2C(C#N)(C#N)C1(C#N)C(=N)O3 (stereo unspecified) | – | + | – | – | – | – | ·
COc1cccc(C(=O)NCC(c2ccco2)N2CCOCC2)c1 (stereo unspecified) | – | – | – | – | – | – | ·
COc1ccc(NS(=O)(=O)c2cccc3cccnc23)cc1Cl | – | – | – | – | – | – | ·
CNC(=O)c1ccc(Nc2nnc(-c3ccc(C)c(S(=O)(=O)NCC4CCCO4)c3)c3ccccc23)cc1 (stereo unspecified) | – | + | – | – | – | – | –
Cc1ccc(C(=O)N/N=C\c2ccc(-c3ccc(Cl)c(Cl)c3)o2)cn1 | – | + | – | – | – | – | –

Screens deposited in PubChem BioAssay by several laboratories.
